# ChEMBL document CHEMBL1156256, “Poly(ethylene glycol) (PEG-400) as an alternative reaction solvent for the synthesis of some new 1-(4-(4'-chlorophenyl)-2-thiazolyl)-3-aryl-5-(2-butyl-4-chloro-1H-imidazol-5yl)-2-pyrazolines and their in vitro antimicrobial evaluation” (2010)
# How the values were obtained:
# Escherichia coli = experiment: Antibacterial activity against Escherichia coli MTCC 2939 after 24 hrs by agar diffusion method; format: functional; conditions: for MIC: Escherichia coli, MTCC 2939, 24 h
# Summary of the method: (§1)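 Agar well diffusion following NCCLS. Bacteria kept on nutrient agar slants at 37 ± 0.5 °C for 24 h. Nutrient agar plates seeded with 0.1 mL of culture suspension in 0.85% sterile saline (10⁵ CFU/mL). Plates incubated at 37 ± 0.5 °C for 24 h. Zone of inhibition recorded in mm, and MIC noted. 1% DMSO used as control.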
# Bacillus subtilis = experiment: Antibacterial activity against Bacillus subtilis MTCC 441 after 24 hrs by agar diffusion method; format: functional; conditions: for MIC: Bacillus subtilis, MTCC 441, 24 h; summary of the method: as §1
# Staphylococcus aureus = experiment: Antibacterial activity against Staphylococcus aureus MTCC 96 after 24 hrs by agar diffusion method; format: functional; conditions: for MIC: Staphylococcus aureus, MTCC 96, 24 h; summary of the method: as §1
# Salmonella enterica = experiment: Antibacterial activity against Salmonella typhi MTCC 98 after 24 hrs by agar diffusion method; format: functional, Salmonella enterica subsp. enterica serovar Typhi; conditions: for MIC: Salmonella enterica, MTCC 98, 24 h
# Summary of the method: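 NCCLS agar diffusion. Strain kept on nutrient agar slant at 37 ± 0.5 °C for 24 h. Nutrient agar plates seeded with 0.1 mL of a 10⁵ CFU/mL suspension in sterile 0.85% saline. Plates incubated at 37 ± 0.5 °C for 24 h. Read-out: zone of inhibition (mm) and MIC.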
# Aspergillus niger = experiment: Antifungal activity against Aspergillus niger MTCC 281 after 24 to 48 hrs by agar diffusion method; format: functional
# Summary of the method: (§2)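 Fungi grown on potato dextrose agar slants at 27 ± 0.2 °C for 24–48 h until sporulation. Spores suspended in sterile water with 1% Tween-80 and counted by haemocytometer (10⁶ CFU/mL). 0.1 mL spread on 2% agar PDA plates and held at 27 °C for 12 h. Wells then received 0.1 mL of compound at graded concentrations for MIC. Plates refrigerated 20 min for diffusion, then incubated at 27 ± 0.2 °C for […]. Zone read in mm. 1% DMSO used as control.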
# Fusarium verticillioides = experiment: Antifungal activity against Fusarium moniliforme MTCC 156 after 24 to 48 hrs by agar diffusion method; format: functional; summary of the method: as §2
# Trichoderma viride = experiment: Antifungal activity against Trichoderma viride MTCC 167 after 24 to 48 hrs by agar diffusion method; format: functional; summary of the method: as §2
# Penicillium chrysogenum = experiment: Antifungal activity against Penicillium chrysogenum MTCC 160 after 24 to 48 hrs by agar diffusion method; format: functional; summary of the method: as §2
# Candida albicans = experiment: Antifungal activity against Candida albicans MTCC 183 after 24 to 48 hrs by agar diffusion method; format: functional; summary of the method: as §2
# [1] = Fusarium verticillioides, MTCC 156
# [2] = Penicillium chrysogenum, MTCC 160
Compound,inhibition zone (IZ) (Escherichia coli) [mm],MIC (Escherichia coli) [µg/mL],inhibition zone (IZ) (Bacillus subtilis) [mm],MIC (Bacillus subtilis) [µg/mL],inhibition zone (IZ) (Staphylococcus aureus) [mm],MIC (Staphylococcus aureus) [µg/mL],inhibition zone (IZ) (Salmonella enterica) [mm],MIC (Salmonella enterica) [µg/mL],inhibition zone (IZ) (Aspergillus niger) [mm],"MIC (Aspergillus niger; Aspergillus niger, MTCC 281) [µg/mL]",inhibition zone (IZ) (Fusarium verticillioides) [mm],MIC (Fusarium verticillioides; [1]) [µg/mL],inhibition zone (IZ) (Trichoderma viride) [mm],"MIC (Trichoderma viride; Trichoderma viride, MTCC 167) [µg/mL]",inhibition zone (IZ) (Penicillium chrysogenum) [mm],MIC (Penicillium chrysogenum; [2]) [µg/mL],inhibition zone (IZ) (Candida albicans) [mm],"MIC (Candida albicans; Candida albicans, MTCC 183) [µg/mL]",also measured
CN(C)[C@@H]1C(O)=C(C(N)=O)C(=O)[C@@]2(O)C(O)=C3C(=O)c4c(O)cccc4[C@@](C)(O)[C@H]3C[C@@H]12 [TETRACYCLINE],30,25,32,25,30,25,28,25,,,,,,,,,,,
CCCCc1nc(Cl)c(C2CC(c3cc(Cl)ccc3O)=NN2c2nc(-c3ccc(Cl)cc3)cs2)[nH]1 (stereo not given),18,25,18,25,16,25,12,50,16,25,15,25,15,25,12,25,16,25,
CCCCc1nc(Cl)c(C2CC(c3ccc(N)cc3)=NN2c2nc(-c3ccc(Cl)cc3)cs2)[nH]1 (stereo not given),12,50,8,50,10,50,,> 100,14,25,,> 100,12,50,10,50,,> 100,
CCCCc1nc(Cl)c(C2CC(c3cc(Cl)c(C)c(I)c3O)=NN2c2nc(-c3ccc(Cl)cc3)cs2)[nH]1 (stereo not given),18,25,19,25,14,50,16,25,14,25,14,25,12,25,15,25,13,25,
CCCCc1nc(Cl)c(C2CC(c3ccc(OC)cc3)=NN2c2nc(-c3ccc(Cl)cc3)cs2)[nH]1 (stereo not given),16,25,16,25,18,25,14,50,16,25,12,25,14,25,12,50,14,25,
CCCCc1nc(Cl)c(C2CC(c3cc(Cl)cc(Cl)c3O)=NN2c2nc(-c3ccc(Cl)cc3)cs2)[nH]1 (stereo not given),21,25,22,25,16,25,18,25,19,25,15,25,18,25,18,25,16,25,
CCCCc1nc(Cl)c(C2CC(c3cc(C)cc(Br)c3O)=NN2c2nc(-c3ccc(Cl)cc3)cs2)[nH]1 (stereo not given),16,25,14,50,12,50,12,50,10,50,9,50,14,25,13,50,12,25,
CCCCc1nc(Cl)c(C2CC(c3cc(Cl)c(C)cc3O)=NN2c2nc(-c3ccc(Cl)cc3)cs2)[nH]1 (stereo not given),14,50,,> 100,12,50,9,50,12,50,11,50,14,25,13,25,,> 100,
CCCCc1nc(Cl)c(C2CC(c3cc(Cl)c(C)c(Br)c3O)=NN2c2nc(-c3ccc(Cl)cc3)cs2)[nH]1 (stereo not given),15,25,18,25,11,50,12,50,15,25,15,25,16,50,9,50,12,50,
CCCCc1nc(Cl)c(C2CC(c3ccccc3O)=NN2c2nc(-c3ccc(Cl)cc3)cs2)[nH]1 (stereo not given),15,50,16,50,13,50,10,50,14,25,13,25,16,25,14,25,15,25,
NYSTATIN,,,,,,,,,18,,16,,18,,16,,18,,MIC (Aspergillus niger): 25 µg/mL; MIC (Fusarium verticillioides): 25 µg/mL; MIC (Trichoderma viride): 25 µg/mL; MIC (Penicillium chrysogenum): 25 µg/mL; MIC (Candida albicans): 25 µg/mL
